One block for each compound: values may come before it. The source made the active and inactive calls. The rule behind the calls is not given here.
Columns and labels:
[1] = Permeability of the compound in Sprague-Dawley rat brain striatum at 1 to 30 mins by CT scan; assay type: ADME, tissue-based; settings: time 1-30 min
Procedure, shortened: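 Male Sprague–Dawley rats under isoflurane anaesthesia were injected iv via tail vein with the [11C] tracer (63.0–87.3 MBq). Dynamic PET ran for 60 min, reconstructed by MLEM, with a CT scan for attenuation correction. Striatal SUV time-activity curves were derived, and images were summed over 1–30 min.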

[2] = Lipophilicity, LogD at pH 7.4 of the compound by shake flask method; assay type: physicochemical; settings: buffer
Procedure, shortened: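 Shake-flask method: 0.1 mg compound in n-octanol/PBS pH 7.4 (1.0 mL each), vortexed 1 min and shaken at 37 °C overnight. Each phase was quantified by HPLC peak area at 254 nm, and LogD = log(octanol/PBS). Run at least three times.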

[3] = Stability of the compound in rat plasma measured at 60 min; assay type: ADME, cell-free; settings: read-out: Stability
Procedure, shortened: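 Compound (2.5 μL of 1 mM DMSO stock) was incubated in 100 μL rat serum at 37 °C for 60 min, then quenched with ice-cold acetonitrile and centrifuged. Supernatant was analysed by HPLC against an internal standard. Stability = peak area at 60 min / peak area at 0 min × 100%; at least three repeats.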

[4] = Stability of the compound in rat liver microsome measured at 60 min; assay type: ADME; settings: liver microsomes, read-out: Stability
Procedure, shortened: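 Compound (1.5 μL of 1 mM DMSO stock) in PBS was preincubated at 37 °C, then Sprague–Dawley rat liver microsomes and NADPH (10 mM stock) were added. After 60 min at 37 °C, reactions were quenched with cold acetonitrile and analysed by HPLC against an internal standard. Stability = 60 min/0 min peak area × 100%; at least three repeats.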

[5] = Drug uptake in Sprague-Dawley rat brain striatum mGlr2 rich region assessed as decrease in drug accumulation pretreated with 4-(8-bromo-2-oxo-2,3-dihydro-1H-benzo[b][1,4]diazepin-4-yl)picolinonitrile at 0.2 mg/kg, iv for 20 min before administration of tracer injection by CT scan; assay type: ADME, organism-based; settings: in vivo
Procedure, shortened: (§1)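 Male Sprague–Dawley rats (285–421 g) under isoflurane received [11C] tracer (63.0–87.3 MBq) iv via tail vein, followed by 60 min dynamic PET with CT for attenuation correction. Blockers were given iv 1 or 20 min before tracer, at 0.5 mg/kg (10% ethanol/5% Tween-80/saline) or 0.2 mg/kg (10% DMSO/5% Tween-20/PBS). Regional accumulation was taken over 2–30 min and compared with baseline scans.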

[6] = Drug metabolism in Cynomolgus monkey plasma assessed as parent compound remaining pretreated with 4-(4-fluorophenyl)-5-((1-methyl-1H-pyrazol-3-yl)methoxy)picolinamide at 1 mg/kg, iv for 20 mins before administration of tracer injection measured after 30 mins by CT scan; assay type: ADME, organism-based, Macaca fascicularis; settings: read-out: Stability
Procedure, shortened: (§2)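 Cynomolgus monkey (female, 5.0 kg) given tracer as a 3 min iv infusion, with blocker 1.0 mg/kg iv 20 min before. Plasma samples from 5–120 min were analysed by automated column-switching radioHPLC (capture column, then C18 with acetonitrile:0.1 M ammonium formate 45:55, 0.1% TFA). Eluate was collected in 1 min fractions and gamma-counted to give percent parent.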

[7] = Drug metabolism in Cynomolgus monkey plasma assessed as retention time of metabolite by measuring pretreated with 4-(4-fluorophenyl)-5-((1-methyl-1H-pyrazol-3-yl)methoxy)picolinamide at 1 mg/kg, iv for 20 min before administration of tracer injection by CT scan; assay type: ADME, organism-based, Macaca fascicularis; settings: in vivo; procedure, shortened: as §2
[8] = Permeability of the compound across blood brain barrier in Sprague-Dawley rat after 4 mins by CT scan; assay type: ADME, tissue-based
Procedure, shortened: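 Male Sprague–Dawley rats (285–421 g) under isoflurane (1.0–1.5%) in oxygen. [11C]tracer (63.0–87.3 MBq) given iv via tail-vein catheter. Dynamic PET ran 60 min from injection, followed by CT for anatomy and attenuation correction. Data were reconstructed by MLEM into 24 frames. Regional brain uptake was expressed as SUV time-activity curves.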

[9] = Drug uptake in Sprague-Dawley rat brain […] rich region assessed as decrease in drug accumulation pretreated with 4-(8-bromo-2-oxo-2,3-dihydro-1H-benzo[b][1,4]diazepin-4-yl)picolinonitrile at 0.2 mg/kg, iv for 1 min before administration of tracer injection by CT scan; assay type: ADME, organism-based; settings: in vivo; procedure, shortened: as §1
[10] = Drug uptake in Sprague-Dawley rat brain cortex mGlr2 rich region by CT scan; assay type: ADME, tissue-based; settings: in vivo; procedure, shortened: as §1
[11] = Drug metabolism in Cynomolgus monkey plasma assessed as parent compound remaining pretreated with 4-(4-fluorophenyl)-5-((1-methyl-1H-pyrazol-3-yl)methoxy)picolinamide at 1 mg/kg, iv for 20 mins before administration of tracer injection measured after 120 mins by CT scan; assay type: ADME, organism-based, Macaca fascicularis; settings: read-out: Stability; procedure, shortened: as §2
[12] = Drug uptake in Sprague-Dawley rat brain striatum mGlr2 rich region by CT scan; assay type: ADME, tissue-based; settings: in vivo; procedure, shortened: as §1
[13] = Drug uptake in Sprague-Dawley rat brain thalamus mGlr2 rich region assessed as decrease in drug accumulation pretreated with 4-(8-bromo-2-oxo-2,3-dihydro-1H-benzo[b][1,4]diazepin-4-yl)picolinonitrile at 0.2 mg/kg, iv for 1 min before administration of tracer injection by CT scan; assay type: ADME, organism-based; settings: in vivo; procedure, shortened: as §1
[14] = Drug uptake in Sprague-Dawley rat brain hippocampus mGlr2 rich region assessed as decrease in drug accumulation pretreated with 4-(8-bromo-2-oxo-2,3-dihydro-1H-benzo[b][1,4]diazepin-4-yl)picolinonitrile at 0.2 mg/kg, iv for 1 min before administration of tracer injection by CT scan; assay type: ADME, organism-based; settings: in vivo; procedure, shortened: as §1
[15] = Drug uptake in Sprague-Dawley rat brain thalamus mGlr2 rich region assessed as decrease in drug accumulation pretreated with 4-(8-bromo-2-oxo-2,3-dihydro-1H-benzo[b][1,4]diazepin-4-yl)picolinonitrile at 0.2 mg/kg, iv for 20 min before administration of tracer injection by CT scan; assay type: ADME, organism-based; settings: in vivo, pooled result: one value given for 4 cell lines, strains, targets or settings; procedure, shortened: as §1
[16] = Drug uptake in Sprague-Dawley rat brain thalamus mGlr2 rich region by CT scan; assay type: ADME, tissue-based; settings: in vivo; procedure, shortened: as §1
[17] = Drug uptake in Sprague-Dawley rat brain thalamus mGlr2 rich region assessed as decrease in drug accumulation pretreated with 4-(4-fluorophenyl)-5-((1-methyl-1H-pyrazol-3-yl)methoxy)picolinamide at 0.5 mg/kg, iv for 1 min before administration of tracer injection by CT scan; assay type: ADME, organism-based; settings: in vivo; procedure, shortened: as §1
[18] = Drug uptake in Sprague-Dawley rat brain hypothalamus mGlr2 rich region assessed as decrease in drug accumulation pretreated with 4-(8-bromo-2-oxo-2,3-dihydro-1H-benzo[b][1,4]diazepin-4-yl)picolinonitrile at 0.2 mg/kg, iv for 1 min before administration of tracer injection by CT scan; assay type: ADME, organism-based; settings: in vivo; procedure, shortened: as §1
[19] = Drug uptake in Sprague-Dawley rat brain striatum mGlr2 rich region assessed as decrease in drug accumulation pretreated with 4-(4-fluorophenyl)-5-((1-methyl-1H-pyrazol-3-yl)methoxy)picolinamide at 0.5 mg/kg, iv for 1 min before administration of tracer injection by CT scan; assay type: ADME, organism-based; settings: in vivo, pooled result: one value given for 4 cell lines, strains, targets or settings; procedure, shortened: as §1
[20] = Drug uptake in Sprague-Dawley rat brain hippocampus mGlr2 rich region by CT scan; assay type: ADME, tissue-based; settings: in vivo; procedure, shortened: as §1
[21] = Drug uptake in Sprague-Dawley rat brain cerebellum mGlr2 rich region by CT scan; assay type: ADME, tissue-based; settings: in vivo; procedure, shortened: as §1
[22] = Drug uptake in Sprague-Dawley rat brain cerebellum mGlr2 rich region assessed as decrease in drug accumulation pretreated with 4-(8-bromo-2-oxo-2,3-dihydro-1H-benzo[b][1,4]diazepin-4-yl)picolinonitrile at 0.2 mg/kg, iv for 20 min before administration of tracer injection by CT scan; assay type: ADME, organism-based; settings: in vivo; procedure, shortened: as §1
[23] = Drug uptake in Sprague-Dawley rat brain cerebellum mGlr2 rich region assessed as decrease in drug accumulation pretreated with 4-(8-bromo-2-oxo-2,3-dihydro-1H-benzo[b][1,4]diazepin-4-yl)picolinonitrile at 0.2 mg/kg, iv for 1 min before administration of tracer injection by CT scan; assay type: ADME, organism-based; settings: in vivo; procedure, shortened: as §1
[24] = Drug uptake in Sprague-Dawley rat brain striatum mGlr2 rich region assessed as decrease in drug accumulation pretreated with 4-(8-bromo-2-oxo-2,3-dihydro-1H-benzo[b][1,4]diazepin-4-yl)picolinonitrile at 0.2 mg/kg, iv for 1 min before administration of tracer injection by CT scan; assay type: ADME, organism-based; settings: in vivo; procedure, shortened: as §1
[25] = Drug uptake in Sprague-Dawley rat brain hypothalamus mGlr2 rich region by CT scan; assay type: ADME, tissue-based; settings: in vivo; procedure, shortened: as §1
[26] = Drug uptake in Sprague-Dawley rat brain cortex mGlr2 rich region assessed as decrease in drug accumulation pretreated with 4-(4-fluorophenyl)-5-((1-methyl-1H-pyrazol-3-yl)methoxy)picolinamide at 0.5 mg/kg, iv for 1 min before administration of tracer injection by CT scan; assay type: ADME, organism-based; settings: in vivo; procedure, shortened: as §1
[27] = biological target: T1, Metabotropic glutamate receptor 2 (Homo sapiens, UniProt Q14416); test: Binding affinity to human recombinant mGlur2 assessed as inhibition constant by cAMP Glosensor assay
Target sequence in this assay (Q14416 whole entry): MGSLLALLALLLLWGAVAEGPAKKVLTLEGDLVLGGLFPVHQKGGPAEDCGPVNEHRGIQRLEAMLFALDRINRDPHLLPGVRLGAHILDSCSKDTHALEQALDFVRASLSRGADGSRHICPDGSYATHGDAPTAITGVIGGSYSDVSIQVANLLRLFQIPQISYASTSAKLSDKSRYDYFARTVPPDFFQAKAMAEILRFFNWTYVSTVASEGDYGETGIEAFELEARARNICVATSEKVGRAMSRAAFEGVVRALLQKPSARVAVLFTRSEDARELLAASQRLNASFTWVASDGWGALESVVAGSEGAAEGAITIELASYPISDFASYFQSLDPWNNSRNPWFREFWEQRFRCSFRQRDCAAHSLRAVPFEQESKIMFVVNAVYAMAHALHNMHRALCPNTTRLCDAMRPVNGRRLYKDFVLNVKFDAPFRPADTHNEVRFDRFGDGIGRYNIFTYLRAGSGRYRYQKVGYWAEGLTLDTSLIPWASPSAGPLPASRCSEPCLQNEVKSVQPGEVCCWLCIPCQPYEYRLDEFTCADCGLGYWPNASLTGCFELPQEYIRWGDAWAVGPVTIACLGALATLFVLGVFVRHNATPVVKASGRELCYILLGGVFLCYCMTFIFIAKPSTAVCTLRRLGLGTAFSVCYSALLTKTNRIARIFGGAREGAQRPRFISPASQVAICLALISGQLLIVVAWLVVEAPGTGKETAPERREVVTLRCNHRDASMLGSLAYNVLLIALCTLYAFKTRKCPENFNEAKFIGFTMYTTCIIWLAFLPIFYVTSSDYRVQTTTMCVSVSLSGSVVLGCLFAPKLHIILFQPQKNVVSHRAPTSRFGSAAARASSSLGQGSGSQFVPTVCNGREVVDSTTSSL

[28] = biological target: T1, Metabotropic glutamate receptor 2; test: Negative allosteric modulation activity at human recombinant mGlur2 at 30 nM by cAMP Glosensor assay; assay type: functional; settings: filed as negative allosteric modulator
Procedure, shortened: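 Flp-In T-REx-293 cells with tetracycline-inducible mGluR2 (induced with 1 μg/mL tetracycline) were transfected with pGloSensor-21F and plated at 15,000 cells/well in BME with 1% dialyzed FBS. Split-luciferase cAMP read-out was taken with 0.1 μM isoproterenol and increasing L-glutamate. Glutamate curves were fitted to an allosteric operational model; three independent assays in triplicate.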
Target sequence in this assay (Q14416 19-872 limits assumed): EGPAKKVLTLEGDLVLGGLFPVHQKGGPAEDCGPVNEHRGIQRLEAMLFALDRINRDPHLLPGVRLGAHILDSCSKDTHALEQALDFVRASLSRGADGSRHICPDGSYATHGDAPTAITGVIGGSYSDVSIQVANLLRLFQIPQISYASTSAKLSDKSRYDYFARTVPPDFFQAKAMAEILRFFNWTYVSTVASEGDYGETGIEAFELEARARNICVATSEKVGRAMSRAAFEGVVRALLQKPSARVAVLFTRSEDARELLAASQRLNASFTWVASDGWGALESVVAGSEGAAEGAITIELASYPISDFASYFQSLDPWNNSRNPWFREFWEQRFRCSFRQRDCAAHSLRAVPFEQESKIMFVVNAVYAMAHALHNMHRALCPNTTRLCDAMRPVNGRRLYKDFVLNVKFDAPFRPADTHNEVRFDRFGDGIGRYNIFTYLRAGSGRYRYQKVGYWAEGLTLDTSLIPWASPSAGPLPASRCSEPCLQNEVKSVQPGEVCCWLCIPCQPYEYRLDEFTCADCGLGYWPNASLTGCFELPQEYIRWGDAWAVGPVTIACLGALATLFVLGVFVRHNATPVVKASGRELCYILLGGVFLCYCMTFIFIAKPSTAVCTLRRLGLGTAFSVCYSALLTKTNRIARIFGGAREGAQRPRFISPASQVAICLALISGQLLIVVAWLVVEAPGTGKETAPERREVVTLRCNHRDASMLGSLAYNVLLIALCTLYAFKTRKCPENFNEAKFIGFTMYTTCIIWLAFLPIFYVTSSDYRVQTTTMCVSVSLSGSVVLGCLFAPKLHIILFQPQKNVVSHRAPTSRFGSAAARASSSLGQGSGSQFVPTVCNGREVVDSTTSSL

SUVmax [1]: 1.2
Compound: Cn1ccc(COc2cnc(C(N)=O)cc2-c2ccc(O[11CH3])cc2F)n1

logD [2]: 2.94
remaining at 1 h [3]: 94.5%
remaining at 1 h [4]: 47.8%
Compound: COc1ccc(-c2cc(C(N)=O)nc3c2CCC(C)(C)O3)c(F)c1

SUVmax [1]: 1.7
Compound: [11CH3]Oc1cc(CN2CCc3c(-c4ccc(F)cc4F)cc(C(N)=O)nc3C2)ccn1

Compound: CC1(C)CCc2c(-c3ccc(O[11CH3])cc3F)cc(C(N)=O)nc2O1
Drug uptake [5]: 11.1%
remaining at 20 min [6]: 53%
Retention_time [7]: 2 min
SUV [8]: 7.5
Drug uptake [9]: 39.6%
Drug uptake [10]: Active
remaining at 20 min [11]: 24.8%
Drug uptake [12]: Active
Drug uptake [13]: 41.7%
Drug uptake [14]: 41.7%
Drug uptake [15]: 12.7%
Drug uptake [16]: Active
Drug uptake [17]: 17.1%
Drug uptake [18]: 42.6%
Drug uptake [19]: 22.4%
Drug uptake [20]: Active
Drug uptake [21]: Active
Drug uptake [22]: 15.2%
Drug uptake [23]: 39.6%
Drug uptake [24]: 41.7%
Drug uptake [25]: Active
Drug uptake [26]: 38.5%

Ki [27]: 0.059 µM
logD [2]: 2.81
remaining at 1 h [3]: 95.3%
remaining at 1 h [4]: 94.5%
Activity [28]: Active
Compound: CC1(C)CCc2c(-c3ccc(F)cc3F)cc(C(N)=O)nc2O1

Reference: ChEMBL document CHEMBL5042537, “Synthesis and Characterization of 5-(2-Fluoro-4-[11C]methoxyphenyl)-2,2-dimethyl-3,4-dihydro-2H-pyrano[2,3-b]pyridine-7-carboxamide as a PET Imaging Ligand for Metabotropic Glutamate Receptor 2” (J Med Chem, 2022)
